High-throughput results (PubChem BioAssay)
M1 ag parental: counter-screen for M1 agonists: effect in parental CHO-K1 cells. hit rate 0.48% among 360,000. Fluo-8 calcium fluorescence; scaled to maximal ATP response, vehicle zero. AID 602248. activation, % at 3 µM; in the data active means activation above about 15%;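 further: untransfected CHO-K1 host cells lacking M1 receptor as counterscreen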
CHO-K1 Ca antag: M1 antagonist counterscreen hit in parental CHO-K1 cells. ATP-induced calcium, Fluo-8 fluorescence. inhibition, % at 3 µM. hit rate 0.6% among 360,000;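 active means inhibition above a per-plate cutoff, the plate's mean sample inhibition plus 3 SD, cut at about 24% in these data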
OX1R antag-1: OX1R (human) antagonism; inhibition, % at 6.6 µM; OX1R-expressing cells, FRET antagonist read-out; hit rate 1.8% among 330,000; O43613; in the data active means inhibition mostly above about 38%, no sharp cut-off; inactive means mostly below about 40%
Target sequence (O43613 whole entry, looked up): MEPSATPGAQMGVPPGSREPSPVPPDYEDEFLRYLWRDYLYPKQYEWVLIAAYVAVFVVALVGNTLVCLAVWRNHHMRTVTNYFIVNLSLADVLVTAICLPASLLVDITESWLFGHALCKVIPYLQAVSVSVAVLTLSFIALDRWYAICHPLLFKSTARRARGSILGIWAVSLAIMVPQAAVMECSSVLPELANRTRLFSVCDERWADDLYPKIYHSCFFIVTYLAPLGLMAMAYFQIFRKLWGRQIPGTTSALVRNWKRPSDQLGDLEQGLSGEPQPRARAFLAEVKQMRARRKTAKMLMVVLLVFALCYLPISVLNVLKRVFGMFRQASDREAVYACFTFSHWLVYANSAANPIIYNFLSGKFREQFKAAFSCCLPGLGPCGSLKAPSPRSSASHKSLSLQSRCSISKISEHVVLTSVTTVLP
CHO parental Ca: signal in parental CHO cells, OX1R antagonist counter-screen | parental CHO-K1, ATP-induced calcium, Fluo-8 fluorescence | inhibition, % at 5.6 µM | hit rate 0.63% among 330,000 | AID 463079;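 active means inhibition above that plate's mean sample inhibition plus 3 SD, cut at about 26% in these data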
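material = parental CHO cells | also added = ATP as calcium-mobilizing challenge | dosing = single point at 5.6 µM | detection = intracellular calcium via Fluo-8 no-wash fluorescent dye | read-out = % inhibition | benchmarks = low control ATP plus DMSO, high control DMSO only | repeats = one well per compound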
M1 PAM parental: M1 PAM counterscreen hit in parental CHO-K1 cells; ATP EC20, Fluo-8 calcium fluorescence; 0% at ATP EC20, 100% at ATP max; activation, % at 3 µM; hit rate 0.02% among 360,000;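 active means activation above the run cutoff, the mean activation of all test compounds plus 3 SD, cut at about 40% in these data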;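 further: peak over basal fluorescence ratio in a 140 s read after ATP addition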
OX1R antag-2: blocks the human orexin 1 receptor; O43613; CHO/OX1R cells, Fluo-8 calcium fluorescence, orexin A; inhibition, % at 5 µM; hit rate 0.43% among 330,000; AID 434989;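 active means inhibition above its plate's threshold, mean inhibition of all tested compounds on the plate plus 3 SD, cut at about 37% in these data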
Numbers stand for hits. Only some compounds are listed: those with a hit (about 2.9% of all), similar ones and a draw of the others.

`CCN1/C(=C2\C(=O)N(c3ccccc3)N=C2C)C=Cc2cc(C)ccc21` gave M1 ag parental 24, CHO-K1 Ca antag inactive, OX1R antag-1 inactive, CHO parental Ca inactive, M1 PAM parental inactive and OX1R antag-2 inactive.
`COc1ccccc1NC(=O)CSc1nnc(C2CCCCC2)o1` gave M1 ag parental inactive, CHO-K1 Ca antag 24, OX1R antag-1 inactive, CHO parental Ca inactive, M1 PAM parental inactive and OX1R antag-2 inactive.
`O=C1c2cccc3cccc(c23)C(=O)N1c1ccc(O)cc1` gave M1 ag parental inactive, CHO-K1 Ca antag inactive, OX1R antag-1 inactive, CHO parental Ca inactive, M1 PAM parental inactive and OX1R antag-2 inactive.
O=C(N/N=C/C(Br)=C\c1ccccc1)c1cccs1 was read as M1 ag parental inactive, CHO-K1 Ca antag inactive, OX1R antag-1 40, CHO parental Ca inactive, M1 PAM parental inactive and OX1R antag-2 inactive.
`CCN(CC)C(=O)CSc1nc2c(sc(=S)n2CC)c(=O)n1-c1ccccc1` gave M1 ag parental inactive, CHO-K1 Ca antag inactive, OX1R antag-1 inactive, CHO parental Ca inactive, M1 PAM parental inactive and OX1R antag-2 inactive.
Screening COC(=O)c1cc(C(=O)OCC(=O)c2ccc3c(c2)NC(=O)CO3)cc([N+](=O)[O-])c1 returned M1 ag parental inactive, CHO-K1 Ca antag inactive and M1 PAM parental inactive.
O=[N+]([O-])c1ccc2c(c1)nc1n2CCN(c2ccccc2)C1 was read as M1 ag parental inactive, CHO-K1 Ca antag inactive, OX1R antag-1 inactive, CHO parental Ca inactive, M1 PAM parental inactive and OX1R antag-2 inactive.
Cn1nccc1-c1ccc(C(=O)NCc2ccco2)c2occc12 was read as M1 ag parental inactive, CHO-K1 Ca antag inactive and M1 PAM parental inactive.
For CCOC(=O)COc1ccc2c(c1)C(=O)CC1(CCCCC1)O2 the results were M1 ag parental inactive, CHO-K1 Ca antag inactive, OX1R antag-1 inactive, CHO parental Ca inactive, M1 PAM parental inactive and OX1R antag-2 inactive.
`COc1ccc(CCNc2ncnc3[nH]ncc23)cc1OC` gave M1 ag parental inactive, CHO-K1 Ca antag inactive, OX1R antag-1 inactive, CHO parental Ca inactive, M1 PAM parental inactive and OX1R antag-2 inactive.
CC(=O)Oc1c(C)cc(Cl)cc1C(=O)Nc1ccc([N+](=O)[O-])cc1Cl was read as M1 ag parental inactive, CHO-K1 Ca antag inactive, OX1R antag-1 71, CHO parental Ca inactive, M1 PAM parental inactive and OX1R antag-2 inactive.
Screening O=C(CNS(=O)(=O)c1ccc(Br)cc1)N1CCN(Cc2ccccc2)CC1 returned M1 ag parental inactive, CHO-K1 Ca antag inactive, OX1R antag-1 inactive, CHO parental Ca inactive, M1 PAM parental inactive and OX1R antag-2 inactive.
`O=[N+]([O-])c1ccc(-c2csc3[n+]2CCS3)cc1` gave M1 ag parental inactive, CHO-K1 Ca antag inactive, OX1R antag-1 74, CHO parental Ca inactive, M1 PAM parental inactive and OX1R antag-2 inactive.
NC(=O)c1ccccc1NC(=O)CCn1c(=S)oc2ccccc21 was read as M1 ag parental inactive, CHO-K1 Ca antag inactive, OX1R antag-1 inactive, CHO parental Ca inactive, M1 PAM parental inactive and OX1R antag-2 inactive.
Screening O=C(COC(=O)/C=C/c1ccc(Cl)c(Cl)c1)NC1CCS(=O)(=O)C1 (stereo not drawn) returned M1 ag parental 16, CHO-K1 Ca antag inactive, OX1R antag-1 inactive, CHO parental Ca inactive, M1 PAM parental inactive and OX1R antag-2 inactive.
O=C(NCC(F)(F)F)c1ccc2sc([C@@H]3O[C@H](CO)[C@H](O)[C@H](O)[C@H]3O)nc2c1 was read as M1 ag parental inactive, CHO-K1 Ca antag inactive and M1 PAM parental inactive.
Screening Cc1ccc(Nc2nc(NCc3ccco3)c3ccccc3n2)cc1 returned M1 ag parental inactive, CHO-K1 Ca antag inactive, OX1R antag-1 inactive, CHO parental Ca 56, M1 PAM parental inactive and OX1R antag-2 47.
For O=[N+]([O-])c1ccc(-c2nnc3cccc(Cl)n23)cc1 the results were M1 ag parental inactive, CHO-K1 Ca antag inactive, OX1R antag-1 49, CHO parental Ca inactive, M1 PAM parental inactive and OX1R antag-2 inactive.
`Cc1onc(-c2ccccc2)c1C(=O)OCC(=O)Nc1ccccc1Cl` gave M1 ag parental inactive, CHO-K1 Ca antag inactive and M1 PAM parental inactive.
`COc1ccc(NC(=O)c2cc3c(s2)CCC(C)C3)cc1S(=O)(=O)N1CCOCC1` (stereo not drawn) gave M1 ag parental inactive, CHO-K1 Ca antag 25, OX1R antag-1 inactive, CHO parental Ca inactive, M1 PAM parental inactive and OX1R antag-2 inactive.
For Cc1ccc2nc(C)c(CN3CCN(c4ccc([N+](=O)[O-])cc4Cl)CC3)n2c1 the results were M1 ag parental inactive, CHO-K1 Ca antag inactive, OX1R antag-1 inactive, CHO parental Ca inactive, M1 PAM parental inactive and OX1R antag-2 inactive.
COCOc1cccc(CN2CCC2(C)C(=O)Nc2ccc3c(c2)OCO3)c1 (stereo not drawn) was read as M1 ag parental inactive, CHO-K1 Ca antag inactive and M1 PAM parental inactive.
Screening COc1ccccc1N(CC(=O)NC1CCCCC1)C(=O)CNC(=O)c1cccs1 returned M1 ag parental inactive, CHO-K1 Ca antag inactive, OX1R antag-1 inactive, CHO parental Ca inactive, M1 PAM parental inactive and OX1R antag-2 inactive.
For CNS(=O)(=O)c1cn(CC(=O)NCc2ccc(N(C)C)cc2)cc1S(=O)(=O)NC the results were M1 ag parental inactive, CHO-K1 Ca antag inactive, OX1R antag-1 inactive, CHO parental Ca inactive, M1 PAM parental inactive and OX1R antag-2 inactive.
Screening COc1ccc([C@@H]2[C@@H]3C(=O)N(C(C)(C)C)C(=O)[C@@H]3[C@]3(Cc4ccccc4)C(=O)N(c4ccc(C)cc4)C(=O)N23)cc1 returned M1 ag parental inactive, CHO-K1 Ca antag inactive, OX1R antag-1 inactive, CHO parental Ca inactive, M1 PAM parental inactive and OX1R antag-2 inactive.
For O=C(NCCS(=O)(=O)NCC1CCCO1)c1ccccc1 (stereo not drawn) the results were M1 ag parental inactive, CHO-K1 Ca antag inactive, OX1R antag-1 inactive, CHO parental Ca inactive, M1 PAM parental inactive and OX1R antag-2 inactive.
`CN(c1ccccc1)S(=O)(=O)c1cccc(NC(=O)CSc2nncs2)c1` gave M1 ag parental inactive, CHO-K1 Ca antag 29, OX1R antag-1 inactive, CHO parental Ca inactive, M1 PAM parental inactive and OX1R antag-2 inactive.
Screening S=C(Nc1ccc(Cl)c(Cl)c1)NC1CCCCC1 returned M1 ag parental 23, CHO-K1 Ca antag inactive, OX1R antag-1 59, CHO parental Ca 38, M1 PAM parental inactive and OX1R antag-2 inactive.
CC(Sc1ncn[nH]1)C(=O)Nc1cc(C(F)(F)F)ccc1Cl (stereo not drawn) was read as M1 ag parental inactive, CHO-K1 Ca antag inactive, OX1R antag-1 inactive, CHO parental Ca inactive, M1 PAM parental inactive and OX1R antag-2 inactive.
Screening CCOc1ccc(Cl)cc1CNCCCSc1ncccn1 returned M1 ag parental 18.9, CHO-K1 Ca antag inactive, OX1R antag-1 inactive, CHO parental Ca inactive, M1 PAM parental inactive and OX1R antag-2 inactive.
